experiment: Toxicity liver stage against HepG2, at 10uM; format: cell-based; parameters: test concentration 10 uM, cell line HepG2-A16-CD81EGFP; settings: human, HepG2-A16-CD81EGFP cells; read-out: INHIBITION
How it was run: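 Uninfected HepG2-A16-CD81EGFP cells, 3 × 10^3 per well, 1536-well, plated on prespotted compound at 10 μM final, parasite-free screening media added to match infected plates; puromycin 10 μM positive, DMSO 0.5% negative; run in parallel with 48 h PbLuc assay at 37 °C, 5% CO2; viability by CellTiter-Glo luminescence, normalized to controls.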

Compound | cytotoxicity at 10 µM
CC(C(=O)Nc1ccnn1C(C)C)N1CCCN(c2nccs2)CC1 (centres undefined) | -9.39%
CCc1noc(C)c1C(=O)N1CCC2(CCCN(CC(C)(C)C)C2=O)C1 (centres undefined) | 3.75%
Cc1ccc(CN(C)C(=O)C(C)n2ccnc2C(C)C)o1 (centres undefined) | 5.99%
CN1CCN(C(=O)[C@H]2C[C@H]3[C@H](CCN3Cc3nccs3)O2)CC1 | 1.73%
CCC1=N[C@@]2(CC[C@@H]3CN(CC(=O)N(C)C)C[C@@H]32)C(=O)N1CC1CC1 | -3.5%
Cc1nc(-c2ccccc2F)sc1C(=O)N1CCC(=O)CC1 | -7.42%
c1cc(CN2CCCC3(COCCN(Cc4c[nH]nn4)C3)C2)cs1 (centres undefined) | 8.59%
COCCN(Cc1sccc1C)C(=O)C1CCCN(C(N)=O)C1 (centres undefined) | -4.7%
CC(=O)N1CCN(c2cc(C)ncn2)CC(CO)C1 (centres undefined) | 2.94%
COc1cccc(-c2noc(C3CCN(Cc4ccccc4C)C3)n2)c1 (centres undefined) | -6.88%
CNC(=O)C(c1cccc(Cl)c1)C(C)C (centres undefined) | 2.02%
Cc1cccn2c(CNC(C)CO)cnc12 (centres undefined) | -2.78%
O=S(=O)(CCN1CCN(c2ccccc2O)CC1)c1ccc(Cl)cc1 | 14.4%
COc1ccc(S(=O)(=O)N2CCc3ccc(F)cc32)cc1C(=O)O | -11.4%
Cc1cccc(C(=O)NCc2ccccc2)n1 | -4.83%
Cc1cc(CN2CCC(C3CCN(Cc4cccnc4)CC3)C2)[nH]n1 (centres undefined) | 11%
COc1cc(F)c(C(=O)NCc2ccon2)c(F)c1 | 2.13%
Cn1cncc1CN1CCOC(Cc2ccccc2)C1 (centres undefined) | 9.43%
O=C(Nc1cccc2c1CCCC2)c1cccnc1N1CCCNCC1 | 6.84%
N#Cc1cc(C#N)c(SCCC(=O)Nc2ccc(F)cc2)nc1N | 4.89%
Cc1ccc(C(=O)CN2C(=O)c3ccccc3CS2(=O)=O)c(C)c1 | 17.6%
F[C@@H]1CN(CC2CC2)C[C@@H]1OCc1nc2ccccc2o1 | 1.97%

Compound | cytotoxicity at 10 µM
CC(C)=CCN1CCOC(Cn2cccn2)C1 (centres undefined) | 2.4%
Cc1cc(NC(=O)NCc2cccnc2OC(C)C)n(C)n1 | 3.2%
COc1c(C(=O)N2CCOCC2)cnc2c1c(C)nn2C | 1.64%
CC(C)Nc1ncnc2c1CCNCC2 | -1.43%
Cc1cc(C(=O)O)cc(S(=O)(=O)Nc2ccc3c(c2)OCCO3)c1C | -3.95%
Cc1nc(CN(C)c2cc(N3CCCC3CO)ncn2)cs1 (centres undefined) | 4.53%
Cc1ccc(CNC(=O)CN2CCOC(Cn3cccn3)C2)s1 (centres undefined) | -24.1%
NC(=O)NC(=O)CCSCc1coc(-c2cccc(Cl)c2)n1 | -1.23%
OCc1ccc(CN2CCC(n3cc(C4CCCCC4)nn3)CC2)o1 | 1.02%
CC(C)Oc1ncc(C(=O)N2CCCC(C(=O)O)C2)cc1Cl (centres undefined) | -6.94%
CS(=O)(=O)CCN1C[C@H](NC(=O)c2cnc(O)cn2)[C@@H](C2CC2)C1 | 9.24%
COc1ccc(C2CCCCCN2CCCNS(C)(=O)=O)cc1 (centres undefined) | -6.07%
O=C1CC2(CCN(C(=O)c3cccc(Cl)c3)CC2)CN1 | -3.02%
O=C1CC(C(=O)Nc2nnc(-c3cccs3)[nH]2)c2ccccc2N1 (centres undefined) | -0.921%
Cc1cc(C(=O)N2CCCC(c3cc(C(F)(F)F)[nH]n3)C2)on1 (centres undefined) | 10.5%
CCc1ccc(CN2CCC(CNS(=O)(=O)C3CC3)C2)nc1 (centres undefined) | -4.69%
O=C(Nc1cccc2ccccc12)N1CCC(N2CCSCC2)CC1 | -1.86%
COc1ccc(CNC(=O)NCC2CCOC2)c(C(F)(F)F)c1 (centres undefined) | -8.28%
Nc1ccc(-c2ccc(F)cc2Cl)cn1 | -151%
COc1ccccc1C(O)CNCc1c(C(C)C)nn(C)c1N(C)C (centres undefined) | -7.31%
c1nc2c(c(N3CCCC(Cn4cncn4)C3)n1)CCC2 (centres undefined) | 52.4%
Cc1noc([C@@H]2C[C@H]3OCC[C@H]3N(S(C)(=O)=O)C2)n1 | -9.67%

Compound | cytotoxicity at 10 µM
O=C1OCCN1CC(=O)N1C[C@@H]2CC[C@H]1CN(C(=O)c1ccccc1)C2 | 5.46%
O=C(c1ccnnc1)N1CC[C@H](OCC2CC2)[C@@H]1Cc1ccncc1 | -1.43%
Cc1cccc(C2(O)CCN(C(=O)c3ccccn3)CC2)c1C | -0.823%
CSc1ccc(S(=O)(=O)NC2CNC(=O)C2)cc1 (centres undefined) | -2.46%
Cc1nn(C)c(Cl)c1C1CCCN1c1ncnc2sccc12 (centres undefined) | 20.8%
CCOCC1CN(S(=O)(=O)Cc2ccccc2)Cc2nccn2C1 (centres undefined) | -105%
O[C@@H]1C[C@@H](c2nc(-c3ccc(F)cc3)no2)N(C2CCOCC2)C1 | 4.51%
COc1cc2nc(C)n(CC(=O)NCCO)c(=O)c2cc1OC | -8.12%
O=C(Cc1ccsc1)N1Cc2nc(CN3CCCCC3)oc2C1 | 7.19%
CC1CN(C)c2ccccc2CN1C(=O)c1cscn1 (centres undefined) | -1.03%
CC(=O)N1CCN(Cc2cccc3c2sc2ccccc23)CC(O)C1 (centres undefined) | -12.9%
CCN1CC[C@@H]2OC[C@H](C(=O)NCc3cccs3)C[C@@H]2C1 | -106%
O=C(c1ccncc1F)N1CCc2ncnc(C3CC3)c2CC1 | -78.4%
CCn1ccnc1C1CCN(C(=O)C(O)c2ccc(Cl)cc2)CC1 (centres undefined) | -0.65%
CC(=O)N1CCN(c2ccnc3c(F)cc(Br)cc23)CC1 | 13.6%
NC(=O)[C@@H]1CN2CCN(C(=O)C3CC3)C[C@@H]2[C@H]1c1ccccc1 | 3.88%
Cc1cnn(C2CCCN(C(=O)c3cccc(-n4cnnn4)c3)C2)c1 (centres undefined) | -8.77%
CCOCCC(=O)N(C)Cc1noc(C(C)C)n1 | 6.13%
COc1ccc(C2CCCCCN2S(N)(=O)=O)cc1 (centres undefined) | 8.87%
Cc1ccccc1-c1noc(CN2CCC(c3ccn[nH]3)CC2)n1 | 1.98%
Cc1ccc(N2CC[C@H](OCC3CC3)[C@@H]2Cc2ccncc2)nn1 | 8.13%
CCc1ncc(CNC2CC(=O)N(CCc3cccc(Cl)c3)C2)cn1 (centres undefined) | -3.62%

Compound | cytotoxicity at 10 µM
COc1nc(N2CCNCC2)ncc1Br | 5.2%
CN(CCO)CC1COCCN1C(=O)C1(c2cccs2)CCCC1 (centres undefined) | -9.06%
CCN1CCn2c(C)cnc2C12CCN(C(=O)c1ccc(Cl)cc1)CC2 | 1.22%
O=C(CCNC(=O)N1CCC(c2ccccc2)C1)N1CCCCC1 (centres undefined) | -3.41%
O=C(NC[C@H]1Cn2c(-c3ccccc3)cnc2CO1)C1CCOCC1 | -0.869%
Cc1nc2c(c(=O)n1C)CN(C(=O)C1CCCN(C3CCCC3)C1)C2 (centres undefined) | -8.67%
Cn1c(-c2ccccc2Cl)nc2cc(C(=O)NCC3(CO)CC3)cnc21 | -4.33%
N#Cc1cccc(C(=O)N2CC[C@H]3[C@H]2CCN3CC2CC2)c1 | 3.03%
CCOCCn1nc(C)cc1C(=O)N1CC[C@](O)(CC)[C@H](O)C1 | -3%
Cc1ccccc1-c1noc(-c2ccc(N(C)C3CCOCC3)nc2)n1 | 2.65%
CC(=O)NCCc1ccc(S(=O)(=O)N(CC(C)C)C(C)C)s1 | 18.8%
Cc1[nH]c2c(C)ccc(C)c2c1CC(=O)NC1CCCNC1=O (centres undefined) | -0.274%
N#Cc1ccc(CNCC(C(=O)N2CCOCC2)c2ccccc2)cc1 (centres undefined) | -11.9%
CN(C)C[C@]12COC[C@H]1CN(Cc1ccc3c(c1)OCO3)C2 | -123%
CN1CC2(CCN(C(=O)c3ccc(-n4cnnc4)cc3Cl)CC2)OC1=O | 4.03%
COCCNC(=O)NCCn1nc(C(F)(F)F)n(C)c1=O | -2.06%
COc1cc(NCCCSc2nnc(C)s2)ncn1 | 20.6%
CC(C)Oc1cccc(C(O)CNC(=O)CCc2ccncc2)c1 (centres undefined) | -3.82%
CCOC(=O)C1CCN(c2nccc(-n3nc(C)cc3C)n2)CC1 | -8.99%
CC(C)c1nc2n(n1)CC(NCc1nc(-c3ccsc3)no1)CC2 (centres undefined) | -5.39%
CN1CCN(Cc2ccccc2Cl)CC12CCC(=O)N(CC1CC1)CC2 (centres undefined) | -3.94%
Cc1cc(C)n(C2CN(CC(=O)N(C)Cc3cnn(C)c3)C2)n1 | -5.85%

Compound | cytotoxicity at 10 µM
CNC(=O)CN(C)c1nc(-c2ccncc2)nc2c1CCN(C(C)=O)C2 | -5.13%
Cc1noc(C)c1C(=O)N1CCC2(CCc3ccccc3C(=O)N2)C1 (centres undefined) | 1.75%
CC(C)(C)c1ccc(OCC(=O)O)c(CN2C[C@H]3CC(O)C[C@H]3C2)c1 (some centres undefined) | 3.46%
COc1cccc2c1OCC(CNC(=O)CCCN1CCOCC1)C2 (centres undefined) | 16.6%
CC(C)[C@H](N)CC(=O)Nc1nc(-c2cnc(N3CCOCC3)nc2)cs1 | -9.8%
CCN(C)c1ncnc2c1CCN(Cc1ccoc1)CC2 | -0.439%
CNS(=O)(=O)c1cccc(CNC(=O)NCC2CCOC2)c1 (centres undefined) | -9.97%
Cc1nn(C)c(C)c1C1CCCN1C(=O)CCc1ccco1 (centres undefined) | -21.5%
CCn1c(CN2CCC(O)(c3ccc4c(c3)OCO4)CC2)cnc1SC | 6.96%
c1cnc(N2CCC3(COCc4cnc(N5CCOCC5)nc43)C2)nc1 (centres undefined) | -1.72%
O=C1CCCN1CCN1CC[C@@]2(O)CCN(c3ncccn3)C[C@H]2C1 | -2.61%
COc1ccc2c(c1)C(C(=O)N(C)CCCc1cnn(C)c1)CC(=O)N2 (centres undefined) | -46.9%
Cc1ncc(CC(=O)N2CCC3(CCC(=O)N(CCO)C3)CC2)c(=O)[nH]1 | -44.7%
CC1CC(NS(=O)(=O)c2ccc(C(F)(F)F)nc2)C1 (centres undefined) | 23.1%
CCc1noc(CCCC(=O)N2CCCC(c3ccn[nH]3)C2)n1 (centres undefined) | -0.799%
CCC(CC)C(=O)N1CCCc2c(cnn2C)C1 | 6.55%
CCn1cnnc1C1CCN(C(=O)c2cc3c(s2)CCCC3)CC1 | -1.76%
CCNC(=O)N1C[C@@H]2OCC(=O)N(CC3CC3)[C@@H]2C1 | 0.434%
COCC(=O)N1CCC2(CC1)CN(S(C)(=O)=O)Cc1ccccc1O2 | 7.3%
O=C(Nc1cc(-c2ccccn2)no1)C1CC1 | -5.34%
CNC(=O)CN1CCOCC2(C1)CN(Cc1csnn1)CCO2 (centres undefined) | -89.3%
